System: Fibroblast
Experiment: Multiplex assay against human fibroblast
Assay type: toxicity, cell-based
In short: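 With compound added, live cells were imaged on a CQ1 microscope at 37°C and 5% CO2; staining with Hoechst33342, BioTracker Green Microtubule Cytoskeleton Dye, MitoTracker Red and Annexin V Alexa Fluor 680 had been done at seeding. The CellPathfinder machine-learning gating scheme split cells into Hoechst high-intensity objects or normal cells, normal cells into healthy, pyknosed or fragmented nuclei, and pyknosed cells into mitotic or apoptotic. The tubulin, mitochondrial-mass and membrane-permeability phenotypes are per cents of healthy-nucleus cells.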

[1] = 12 h, 1 µM, compound concentration 1 uM, replicate 1
[2] = 12 h, 1 µM, compound concentration 1 uM, replicate 2
[3] = 12 h, 10 µM, compound concentration 10 uM, replicate 1
[4] = 12 h, 10 µM, compound concentration 10 uM, replicate 2
[5] = 24 h, 1 µM, compound concentration 1 uM, replicate 1
[6] = 24 h, 1 µM, compound concentration 1 uM, replicate 2
[7] = 24 h, 10 µM, compound concentration 10 uM, replicate 1
[8] = 24 h, 10 µM, compound concentration 10 uM, replicate 2
[9] = 48 h, 1 µM, compound concentration 1 uM, replicate 1
[10] = 48 h, 1 µM, compound concentration 1 uM, replicate 2
[11] = 48 h, 10 µM, compound concentration 10 uM, replicate 1
[12] = 48 h, 10 µM, compound concentration 10 uM, replicate 2

Cn1cc(C(=O)OCC2CCN(CCNS(C)(=O)=O)CC2)c2ccccc21
Population Apoptotic (%) [1]: 44%
Population Fragmented Nuclei (%) [1]: 13%
Population Healthy Nuclei (%) [1]: 71%
Population Hoechst High Intensity Objects (%) [1]: 1%
Population Membrane Permeable-Phenotype (%) [1]: 0%
Population Mitochondria Different-Phenotype (%) [1]: 3%
Population Mitotic Cells (%) [1]: 55%
Population Normal (%) [1]: 98%
Population Pyknosed Nuclei (%) [1]: 14%
Population Tubulin-Different-Phenotype (%) [1]: 23%
Total Cell Count [1]: 202
Population Apoptotic (%) [2]: 33%
Population Fragmented Nuclei (%) [2]: 21%
Population Healthy Nuclei (%) [2]: 46%
Population Hoechst High Intensity Objects (%) [2]: 4%
Population Membrane Permeable-Phenotype (%) [2]: 9%
Population Mitochondria Different-Phenotype (%) [2]: 1%
Population Mitotic Cells (%) [2]: 66%
Population Normal (%) [2]: 95%
Population Pyknosed Nuclei (%) [2]: 32%
Population Tubulin-Different-Phenotype (%) [2]: 37%
Total Cell Count [2]: 164
Population Apoptotic (%) [3]: 48%
Population Fragmented Nuclei (%) [3]: 29%
Population Healthy Nuclei (%) [3]: 55%
Population Hoechst High Intensity Objects (%) [3]: 3%
Population Membrane Permeable-Phenotype (%) [3]: 0%
Population Mitochondria Different-Phenotype (%) [3]: 9%
Population Mitotic Cells (%) [3]: 51%
Population Normal (%) [3]: 96%
Population Pyknosed Nuclei (%) [3]: 14%
Population Tubulin-Different-Phenotype (%) [3]: 41%
Total Cell Count [3]: 207
Population Apoptotic (%) [4]: 25%
Population Fragmented Nuclei (%) [4]: 32%
Population Healthy Nuclei (%) [4]: 51%
Population Hoechst High Intensity Objects (%) [4]: 5%
Population Membrane Permeable-Phenotype (%) [4]: 5%
Population Mitochondria Different-Phenotype (%) [4]: 7%
Population Mitotic Cells (%) [4]: 75%
Population Normal (%) [4]: 94%
Population Pyknosed Nuclei (%) [4]: 16%
Population Tubulin-Different-Phenotype (%) [4]: 47%
Total Cell Count [4]: 184
Population Apoptotic (%) [5]: 31%
Population Fragmented Nuclei (%) [5]: 13%
Population Healthy Nuclei (%) [5]: 74%
Population Hoechst High Intensity Objects (%) [5]: 5%
Population Membrane Permeable-Phenotype (%) [5]: 0%
Population Mitochondria Different-Phenotype (%) [5]: 0%
Population Mitotic Cells (%) [5]: 68%
Population Normal (%) [5]: 94%
Population Pyknosed Nuclei (%) [5]: 11%
Population Tubulin-Different-Phenotype (%) [5]: 23%
Total Cell Count [5]: 201
Population Apoptotic (%) [6]: 30%
Population Fragmented Nuclei (%) [6]: 25%
Population Healthy Nuclei (%) [6]: 47%
Population Hoechst High Intensity Objects (%) [6]: 2%
Population Membrane Permeable-Phenotype (%) [6]: 7%
Population Mitochondria Different-Phenotype (%) [6]: 6%
Population Mitotic Cells (%) [6]: 69%
Population Normal (%) [6]: 97%
Population Pyknosed Nuclei (%) [6]: 26%
Population Tubulin-Different-Phenotype (%) [6]: 48%
Total Cell Count [6]: 168
Population Apoptotic (%) [7]: 80%
Population Fragmented Nuclei (%) [7]: 33%
Population Healthy Nuclei (%) [7]: 53%
Population Hoechst High Intensity Objects (%) [7]: 5%
Population Membrane Permeable-Phenotype (%) [7]: 0%
Population Mitochondria Different-Phenotype (%) [7]: 3%
Population Mitotic Cells (%) [7]: 20%
Population Normal (%) [7]: 94%
Population Pyknosed Nuclei (%) [7]: 13%
Population Tubulin-Different-Phenotype (%) [7]: 42%
Total Cell Count [7]: 201
Population Apoptotic (%) [8]: 41%
Population Fragmented Nuclei (%) [8]: 40%
Population Healthy Nuclei (%) [8]: 43%
Population Hoechst High Intensity Objects (%) [8]: 4%
Population Membrane Permeable-Phenotype (%) [8]: 3%
Population Mitochondria Different-Phenotype (%) [8]: 5%
Population Mitotic Cells (%) [8]: 58%
Population Normal (%) [8]: 95%
Population Pyknosed Nuclei (%) [8]: 16%
Population Tubulin-Different-Phenotype (%) [8]: 52%
Total Cell Count [8]: 188
Population Apoptotic (%) [9]: 54%
Population Fragmented Nuclei (%) [9]: 14%
Population Healthy Nuclei (%) [9]: 72%
Population Hoechst High Intensity Objects (%) [9]: 5%
Population Membrane Permeable-Phenotype (%) [9]: 0%
Population Mitochondria Different-Phenotype (%) [9]: 1%
Population Mitotic Cells (%) [9]: 45%
Population Normal (%) [9]: 94%
Population Pyknosed Nuclei (%) [9]: 12%
Population Tubulin-Different-Phenotype (%) [9]: 23%
Total Cell Count [9]: 197
Population Apoptotic (%) [10]: 52%
Population Fragmented Nuclei (%) [10]: 33%
Population Healthy Nuclei (%) [10]: 54%
Population Hoechst High Intensity Objects (%) [10]: 4%
Population Membrane Permeable-Phenotype (%) [10]: 5%
Population Mitochondria Different-Phenotype (%) [10]: 2%
Population Mitotic Cells (%) [10]: 47%
Population Normal (%) [10]: 95%
Population Tubulin-Different-Phenotype (%) [10]: 43%
Total Cell Count [10]: 177
Population Apoptotic (%) [11]: 68%
Population Fragmented Nuclei (%) [11]: 28%
Population Healthy Nuclei (%) [11]: 58%
Population Hoechst High Intensity Objects (%) [11]: 9%
Population Membrane Permeable-Phenotype (%) [11]: 0%
Population Mitochondria Different-Phenotype (%) [11]: 9%
Population Mitotic Cells (%) [11]: 32%
Population Normal (%) [11]: 90%
Population Pyknosed Nuclei (%) [11]: 13%
Population Tubulin-Different-Phenotype (%) [11]: 49%
Total Cell Count [11]: 199
Population Apoptotic (%) [12]: 50%
Population Fragmented Nuclei (%) [12]: 40%
Population Healthy Nuclei (%) [12]: 46%
Population Hoechst High Intensity Objects (%) [12]: 6%
Population Membrane Permeable-Phenotype (%) [12]: 2%
Population Mitochondria Different-Phenotype (%) [12]: 8%
Population Mitotic Cells (%) [12]: 50%
Population Normal (%) [12]: 93%
Population Pyknosed Nuclei (%) [12]: 12%
Population Tubulin-Different-Phenotype (%) [12]: 60%
Total Cell Count [12]: 190

C[C@@H]1CC(=O)Nc2cccc(-c3ccc4c(c3)c(-c3cnn(C)c3)nn4C)c2N1
Population Apoptotic (%) [1]: 38%
Population Fragmented Nuclei (%) [1]: 20%
Population Healthy Nuclei (%) [1]: 63%
Population Hoechst High Intensity Objects (%) [1]: 1%
Population Membrane Permeable-Phenotype (%) [1]: 0%
Population Mitochondria Different-Phenotype (%) [1]: 4%
Population Mitotic Cells (%) [1]: 61%
Population Normal (%) [1]: 98%
Population Pyknosed Nuclei (%) [1]: 15%
Population Tubulin-Different-Phenotype (%) [1]: 31%
Total Cell Count [1]: 115
Population Fragmented Nuclei (%) [2]: 26%
Population Healthy Nuclei (%) [2]: 47%
Population Hoechst High Intensity Objects (%) [2]: 5%
Population Membrane Permeable-Phenotype (%) [2]: 8%
Population Mitochondria Different-Phenotype (%) [2]: 12%
Population Normal (%) [2]: 94%
Population Pyknosed Nuclei (%) [2]: 26%
Population Tubulin-Different-Phenotype (%) [2]: 51%
Total Cell Count [2]: 105
Population Apoptotic (%) [3]: 40%
Population Fragmented Nuclei (%) [3]: 17%
Population Healthy Nuclei (%) [3]: 65%
Population Hoechst High Intensity Objects (%) [3]: 5%
Population Membrane Permeable-Phenotype (%) [3]: 1%
Population Mitochondria Different-Phenotype (%) [3]: 19%
Population Mitotic Cells (%) [3]: 59%
Population Normal (%) [3]: 94%
Population Pyknosed Nuclei (%) [3]: 17%
Population Tubulin-Different-Phenotype (%) [3]: 63%
Total Cell Count [3]: 161
Population Apoptotic (%) [4]: 30%
Population Fragmented Nuclei (%) [4]: 11%
Population Healthy Nuclei (%) [4]: 58%
Population Hoechst High Intensity Objects (%) [4]: 6%
Population Membrane Permeable-Phenotype (%) [4]: 7%
Population Mitochondria Different-Phenotype (%) [4]: 5%
Population Mitotic Cells (%) [4]: 69%
Population Normal (%) [4]: 93%
Population Pyknosed Nuclei (%) [4]: 30%
Population Tubulin-Different-Phenotype (%) [4]: 68%
Total Cell Count [4]: 126
Population Apoptotic (%) [5]: 57%
Population Fragmented Nuclei (%) [5]: 16%
Population Healthy Nuclei (%) [5]: 67%
Population Hoechst High Intensity Objects (%) [5]: 2%
Population Membrane Permeable-Phenotype (%) [5]: 2%
Population Mitochondria Different-Phenotype (%) [5]: 5%
Population Mitotic Cells (%) [5]: 42%
Population Normal (%) [5]: 97%
Population Pyknosed Nuclei (%) [5]: 15%
Population Tubulin-Different-Phenotype (%) [5]: 33%
Total Cell Count [5]: 122
Population Apoptotic (%) [6]: 35%
Population Fragmented Nuclei (%) [6]: 29%
Population Healthy Nuclei (%) [6]: 50%
Population Hoechst High Intensity Objects (%) [6]: 7%
Population Membrane Permeable-Phenotype (%) [6]: 11%
Population Mitochondria Different-Phenotype (%) [6]: 9%
Population Mitotic Cells (%) [6]: 65%
Population Normal (%) [6]: 92%
Population Pyknosed Nuclei (%) [6]: 19%
Population Tubulin-Different-Phenotype (%) [6]: 60%
Total Cell Count [6]: 112
Population Apoptotic (%) [7]: 75%
Population Fragmented Nuclei (%) [7]: 19%
Population Healthy Nuclei (%) [7]: 69%
Population Hoechst High Intensity Objects (%) [7]: 10%
Population Membrane Permeable-Phenotype (%) [7]: 0%
Population Mitochondria Different-Phenotype (%) [7]: 15%
Population Mitotic Cells (%) [7]: 25%
Population Normal (%) [7]: 89%
Population Pyknosed Nuclei (%) [7]: 11%
Population Tubulin-Different-Phenotype (%) [7]: 66%
Total Cell Count [7]: 158
Population Apoptotic (%) [8]: 42%
Population Fragmented Nuclei (%) [8]: 13%
Population Healthy Nuclei (%) [8]: 57%
Population Hoechst High Intensity Objects (%) [8]: 5%
Population Membrane Permeable-Phenotype (%) [8]: 1%
Population Mitochondria Different-Phenotype (%) [8]: 4%
Population Mitotic Cells (%) [8]: 57%
Population Normal (%) [8]: 94%
Population Pyknosed Nuclei (%) [8]: 29%
Population Tubulin-Different-Phenotype (%) [8]: 76%
Total Cell Count [8]: 119
Population Apoptotic (%) [9]: 50%
Population Fragmented Nuclei (%) [9]: 25%
Population Healthy Nuclei (%) [9]: 60%
Population Hoechst High Intensity Objects (%) [9]: 5%
Population Membrane Permeable-Phenotype (%) [9]: 1%
Population Mitochondria Different-Phenotype (%) [9]: 6%
Population Mitotic Cells (%) [9]: 50%
Population Normal (%) [9]: 94%
Population Pyknosed Nuclei (%) [9]: 14%
Population Tubulin-Different-Phenotype (%) [9]: 21%
Total Cell Count [9]: 114
Population Apoptotic (%) [10]: 30%
Population Fragmented Nuclei (%) [10]: 36%
Population Healthy Nuclei (%) [10]: 50%
Population Hoechst High Intensity Objects (%) [10]: 2%
Population Membrane Permeable-Phenotype (%) [10]: 12%
Population Mitochondria Different-Phenotype (%) [10]: 8%
Population Mitotic Cells (%) [10]: 69%
Population Normal (%) [10]: 97%
Population Pyknosed Nuclei (%) [10]: 13%
Population Tubulin-Different-Phenotype (%) [10]: 60%
Total Cell Count [10]: 102
Population Apoptotic (%) [11]: 92%
Population Fragmented Nuclei (%) [11]: 17%
Population Healthy Nuclei (%) [11]: 73%
Population Hoechst High Intensity Objects (%) [11]: 3%
Population Membrane Permeable-Phenotype (%) [11]: 0%
Population Mitochondria Different-Phenotype (%) [11]: 19%
Population Mitotic Cells (%) [11]: 7%
Population Normal (%) [11]: 96%
Population Pyknosed Nuclei (%) [11]: 8%
Population Tubulin-Different-Phenotype (%) [11]: 68%
Total Cell Count [11]: 162
Population Apoptotic (%) [12]: 60%
Population Healthy Nuclei (%) [12]: 62%
Population Hoechst High Intensity Objects (%) [12]: 4%
Population Membrane Permeable-Phenotype (%) [12]: 6%
Population Mitochondria Different-Phenotype (%) [12]: 2%
Population Mitotic Cells (%) [12]: 39%
Population Normal (%) [12]: 95%
Population Pyknosed Nuclei (%) [12]: 19%
Population Tubulin-Different-Phenotype (%) [12]: 69%
Total Cell Count [12]: 122

Reference: ChEMBL document CHEMBL5058577, “EUbOPEN Chemogenomics Library 2 (Multiplex)” (2022)
